# Sampled rows, rich in hits. Any-hit rate of the full collection: about 2.5%.
# TRPC4 PAM: TRPC4 (mouse) allosteric potentiation; B-score at 10 µM; HEK293 TRPC4beta/mu-opioid, DAMGO EC20, Fluo-4 Ca2+ flux; hits give high values; Q9QUQ5; 310,000 tested, 0.42% active;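 active means B-score of calcium response area above 5 SD of library B-scores, with initial fluorescence ratio within 5 SD of library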;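 further: B-score of integrated fluorescence ratio over time as area under calcium response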
# Pemphigus Ab inh: inhibitors of pemphigus antibody binding to human desmoglein-3; P32926; DSG3-coupled beads, scFv-anti-DSG3-GFP binding, flow cytometry; hits give low values; binding (percent of control), % at 10 µM; 310,000 tested, 0.48% active; AID 588358;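 active means binding more than 3 SD below its plate's average and above zero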;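 further: hits lower antibody fragment binding to DSG3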
# Target sequence (P32926 whole entry, looked up, the tested form may be a part): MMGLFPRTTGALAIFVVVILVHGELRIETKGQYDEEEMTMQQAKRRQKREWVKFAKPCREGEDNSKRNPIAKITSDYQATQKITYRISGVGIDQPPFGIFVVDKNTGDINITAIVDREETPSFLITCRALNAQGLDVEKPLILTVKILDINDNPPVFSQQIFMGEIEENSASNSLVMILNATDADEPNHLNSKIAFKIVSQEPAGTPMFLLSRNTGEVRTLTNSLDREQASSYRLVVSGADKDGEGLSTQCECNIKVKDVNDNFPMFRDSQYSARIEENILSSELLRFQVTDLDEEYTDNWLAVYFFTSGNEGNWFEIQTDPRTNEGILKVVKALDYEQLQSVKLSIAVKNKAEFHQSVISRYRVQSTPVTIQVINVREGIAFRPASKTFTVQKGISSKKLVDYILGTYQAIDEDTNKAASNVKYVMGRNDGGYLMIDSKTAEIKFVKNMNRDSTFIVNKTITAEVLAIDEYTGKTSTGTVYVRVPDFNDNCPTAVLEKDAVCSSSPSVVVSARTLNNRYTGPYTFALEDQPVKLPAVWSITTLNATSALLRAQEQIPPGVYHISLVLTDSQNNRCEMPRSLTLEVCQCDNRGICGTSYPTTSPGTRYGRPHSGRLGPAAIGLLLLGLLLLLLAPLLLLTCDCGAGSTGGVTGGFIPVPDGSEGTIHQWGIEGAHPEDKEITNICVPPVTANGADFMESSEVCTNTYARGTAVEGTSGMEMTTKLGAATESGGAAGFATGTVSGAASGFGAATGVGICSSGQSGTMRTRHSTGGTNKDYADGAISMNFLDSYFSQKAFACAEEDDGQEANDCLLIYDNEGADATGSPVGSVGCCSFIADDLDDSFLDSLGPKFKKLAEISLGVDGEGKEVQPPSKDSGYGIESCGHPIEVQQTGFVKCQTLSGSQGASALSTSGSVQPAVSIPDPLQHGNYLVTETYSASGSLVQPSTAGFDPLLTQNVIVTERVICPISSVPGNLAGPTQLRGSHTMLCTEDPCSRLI
# TRPC4 inh: TRPC4 (mouse) channel inhibition; HEK293 TRPC4beta/mu-opioid, DAMGO-evoked Fluo4 calcium flux; hits give low values; 300,000 tested, 0.39% active; B-score at 10 µM; AID 2247; Q9QUQ5;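 active means B-score over 3 SD under the library average, no early fluorescence shift, positive overall ratio signal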
#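 material = TRPC4beta/mu-opioid receptor HEK293 cell line | probe or stimulus = sequential submaximal and maximal DAMGO stimulation | compound dosing = one concentration per compound | measured by = Fluo4 Ca2+ flux fluorescence | evaluation = integrated fluorescence ratio relative to baseline, converted to per-well B score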
# TRPC6 inh: mouse TRPC6 channel inhibition; AID 2553; HEK293-TRPC6, membrane potential dye, ACh-evoked depolarization; hits give low values; 310,000 tested, 1.1% active; Q61143; B-score at 10 µM;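 active means B-score under library mean minus 3 SD, initial fluorescence not abnormally high, positive integrated signal ratio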;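 further: B-score derived from integrated fluorescence ratio over the kinetic read; more negative B-score means stronger inhibition of depolarization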
# TRPC6 act: activates the mouse TRPC6 cation channel; B-score at 10 µM; HEK293-TRPC6 membrane potential dye fluorescence; hits give high values; AID 2550; 310,000 tested, 0.13% active;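 active means B-score of the integrated fluorescence ratio above library mean plus 3 SD, and starting fluorescence ratio within library mean plus 5 SD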;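 further: higher score means more depolarization so channel activation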
# TRPC4 agonist: activators of mouse TRPC4 channel; Q9QUQ5; 310,000 tested, 0.49% active; B-score at 10 µM; AID 2237; HEK293 TRPC4beta/mu-opioid, Fluo4 calcium fluorescence; hits give high values;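 active means B-score above 5 SD of library B-scores, and initial fluorescence ratio not above library mean plus 5 SD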;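 further: positive B-score marks a calcium rise read as TRPC4 activation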
#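 system = HEK293 cells stably co-expressing mouse TRPC4beta and mu-opioid receptor | schedule = Fluo4 dye loading 45 min at room temperature, 110 s recording | measure = B-scored integrated calcium fluorescence ratio | signal = Fluo4 calcium-sensitive dye fluorescence, kinetic, 1 Hz baseline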
# TRPC4 spec 2: second selectivity test of TRPC6 inhibitors: effect on mouse TRPC4 | shares compounds with TRPC6 inh | inhibition, % at 10 µM | AID 2776 | HEK293 TRPC4/MOR, membrane potential dye fluorescence; channel activated by saturating DAMGO dose | 920 tested, 42% active;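 active means compounds whose fluorescence signal differed from control wells by over 3 SD, either direction, in both duplicate plates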
# TRPC4 spec: mouse TRPC4 off-target activity of TRPC6 inhibitors | shares compounds with TRPC6 inh | HEK293 TRPC4/mu-opioid, membrane potential fluorescence | activity change, negative = inhibition, % at 10 µM | 920 tested, 61% active | AID 2777;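 active means rise or fall in signal beyond 3 SD of buffer-only wells in both replicate plates, either sign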;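 further: integrated kinetic ratio of fluorescence range over baseline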
# HEK293 MPD ctr 2-1: second check of TRPC6 inhibitor effects in parental HEK293 cells; shares compounds with TRPC6 inh; parental HEK293 membrane potential dye fluorescence; maximal acetylcholine challenge after compound addition; signal change vs control, % at 10 µM; 920 tested, 31% active;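 active means membrane potential signal moving either way by over 3 SD of the maximum-effect control, in both duplicate plates, meaning non-specific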
# HEK293 MPD ctr-1: counter-screen for TRPC6 inhibitors: effect in parental HEK293 cells; AID 2780; 920 tested, 60% active; parental HEK293 membrane potential dye fluorescence; membrane potential signal change, % at 10 µM; shares compounds with TRPC6 inh;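 active means membrane potential signal shifting up or down by more than 3 SD of buffer-only wells, on both duplicate plates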
# HEK293 MPD ctr-2: checks TRPC6 modulator effects in parental HEK293 cells | shares compounds with TRPC6 inh | membrane potential signal change, % at 10 µM | 2,400 tested, 51% active | membrane potential dye fluorescence | AID 488924;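 active means membrane potential signal moves up or down beyond 5 SD from buffer-only wells, on both duplicate plates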
# HEK293 MPD ctr 2-2: second counter-screen for TRPC6 modulators: effect in parental HEK293 cells; shares compounds with TRPC6 inh; membrane potential dye fluorescence; after compound, maximal acetylcholine stimulation; 2,400 tested, 14% active; inhibition, % at 10 µM;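 active means membrane potential signal drops by more than 5 SD from the mean control signal, in both duplicate plates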;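 further: plate controls were acetylcholine ECmax control wells for no effect and buffer only wells for full effect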
# TRPC4 ctr mod: tests whether TRPC6 modulators also affect mouse TRPC4; shares compounds with TRPC6 inh; HEK293 TRPC4/mu-opioid, membrane potential fluorescence; percent change from control (negative = decrease, positive = increase), % at 10 µM; 2,400 tested, 69% active;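 active means membrane potential signal moved up or down beyond 5 SD of buffer control wells, in both duplicate plates, actives on both sides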;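 further: plate controls were assay buffer wells for no effect and DAMGO maximal-effect wells for full effect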
# TRPC4/MOR inh 2: second check of whether TRPC6 modulators also affect mouse TRPC4. shares compounds with TRPC6 inh. HEK293 TRPC4/mu-opioid, membrane potential dye fluorescence; stimulated with maximal-effect DAMGO. inhibition, % at 10 µM. 2,400 tested, 55% active. AID 488928;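 active means drop in membrane potential signal beyond 5 SD of the control wells in both duplicate plates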;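 further: TRPC4 counter screen for TRPC6 hits run under conditions tuned for TRPC6 not TRPC4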
# TRPC6 block conf: confirmation of mouse TRPC6 inhibitors. AID 488960. inhibition, % at 10 µM. HEK293-TRPC6, membrane potential dye, ACh-evoked depolarization. 3,300 tested, 43% active. shares compounds with TRPC6 inh;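 active means fluorescence ratio falls more than 5 SD below the full-stimulation control mean, in both duplicate runs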;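 further: integrated fluorescence ratio of peak minus minimum over baseline after agonist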
# TRPC6 act confirm: confirmation of mouse TRPC6 activators | 2,800 tested, 11% active | activation, % at 10 µM | HEK293-TRPC6 membrane potential dye fluorescence, FDSS | AID 488961 | shares compounds with TRPC6 inh;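 active means ratio signal rise beyond 5 SD above unstimulated control wells' mean, seen in both duplicate runs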;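 further: plate controls were buffer EC0 wells for no effect and acetylcholine ECmax response for full effect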
# * hit, by the source's call; i = inactive; . = no result given.
SMILES,TRPC4 PAM,Pemphigus Ab inh,TRPC4 inh,TRPC6 inh,TRPC6 act,TRPC4 agonist,HEK293 MPD ctr-2,HEK293 MPD ctr 2-2,TRPC4 ctr mod,TRPC4/MOR inh 2,TRPC6 block conf,TRPC6 act confirm,others
CCOC(=O)c1cnc2c(Cl)c(Cl)ccc2c1NCCN1CCOCC1,i,106.6,i,i,i,i,.,.,.,.,.,.,
Clc1ccccc1Cc1noc(CN2CCCCC2c2ccccn2)n1 (configuration not stated),i,113.2,i,i,i,i,.,.,.,.,.,.,
NC(=O)c1cc(N=Nc2c(N)[nH]n(-c3c(Cl)cc(Cl)cc3Cl)c2=O)ccc1Cl,i,103.8,i,i,i,i,.,.,.,.,.,.,
COCCNc1c(-c2cc3ccc(C)c(C)c3[nH]c2=O)nc2ccccn12,i,110.2,i,-5.08*,i,i,i,i,i,i,i,i,
COc1ccc(N2CCN(S(=O)(=O)CCNC(=O)COc3ccccc3C)CC2)cc1,i,97.0,i,-8.46*,i,i,.,.,.,.,i,i,TRPC4 spec 2=i;TRPC4 spec=-8.9%*;HEK293 MPD ctr 2-1=240.5%*;HEK293 MPD ctr-1=i
Cn1c2c(c(=O)n(C)c1=O)C(C(F)(F)F)(C(F)(F)F)N=C(c1ccccc1Cl)N2,i,102.4,i,i,i,i,.,.,.,.,.,.,
Cc1nnc(NC(=O)CSc2nnc(CCc3nc4ccccc4[nH]3)n2C)s1,i,.,i,i,14.4*,i,261.0%*,i,40.5%*,i,i,108.5%*,
COc1ccccc1Nc1nc(N)nc(CN2CCC(Cc3ccccc3)CC2)n1,i,.,i,-6.45*,i,i,100.5%*,i,i,83.5%*,47.0%*,.,
NCC(c1ccccc1)(c1ccccc1)c1ccccc1,i,101.9,-8*,-6.56*,i,117*,i,i,17.5%*,74.0%*,41.5%*,i,
CCOC(=O)CCc1c(C(=O)OCC)[nH]c(CC)c1C(=O)OCc1ccccc1,i,107.8,i,i,i,i,.,.,.,.,.,.,
NS(=O)(=O)c1ccc(CCNCc2cc(Br)ccc2OCc2ccccc2F)cc1,i,118.0,i,-5.68*,i,i,i,i,i,88.0%*,56.0%*,i,
CCOC(=O)C(=NC1CCS(=O)(=O)C1)NNc1cc(Cl)ccc1Cl (configuration not stated),i,100.7,i,i,i,i,.,.,.,.,.,.,
CN(Cc1ccc(F)cc1)S(=O)(=O)c1nnc(NC(=O)c2ccccc2Br)s1,i,.,-6*,i,16.9*,i,i,i,17.0%*,62.0%*,i,i,
O=C(NCc1cccnc1)c1cccn2c(=O)c3sccc3nc12,i,100.0,i,-7.33*,i,i,.,.,.,.,i,i,TRPC4 spec 2=i;TRPC4 spec=-25.7%*;HEK293 MPD ctr 2-1=i;HEK293 MPD ctr-1=-340.5%*
Cc1c(CCOC(=O)C23CC4(C)CC(C)(CC(C)(C4)C2)C3)sc[n+]1CC(=O)c1ccccc1,i,89.2,i,i,i,i,.,.,.,.,.,.,
O=C(COc1ccccc1)NCC(c1ccco1)N1CCN(c2ccccc2F)CC1 (configuration not stated),i,98.2,i,-5.88*,i,i,141.0%*,i,31.5%*,46.0%*,63.5%*,.,
Cc1c(C)n(C)c2ccc(C(=O)NCCCN3CCN(c4ccccc4F)CC3)cc12,i,108.7,i,-7.26*,i,i,i,i,i,67.0%*,42.5%*,i,
Cc1ccc(S(=O)(=O)Nc2ccc(S(=O)(=O)N3CCOCC3)cc2)cc1[N+](=O)[O-],i,105.6,i,i,i,i,.,.,.,.,.,.,
CCN(Cc1ccccc1)c1ccccc1,.,102.2,.,.,.,.,.,.,.,.,.,.,
Cc1cccc(NC(=S)NC2CC3CCCC(C2)N3Cc2cccs2)c1 (configuration not stated),i,103.5,i,-6.95*,i,i,.,.,.,.,i,i,TRPC4 spec 2=i;TRPC4 spec=i;HEK293 MPD ctr 2-1=i;HEK293 MPD ctr-1=-0.4%*
Nc1c(-c2cccc(Cl)c2)cnn1-c1ccccc1,i,96.5,i,-7.06*,i,i,-123.5%*,i,-18.5%*,76.5%*,52.0%*,i,
Cc1cc(Cl)ccc1C(=O)C1CCCN(C(=O)c2cc(C(C)C)no2)C1 (configuration not stated),i,108.8,i,-6.21*,i,i,98.0%*,i,20.5%*,i,48.0%*,.,
COc1ccc(NC(=O)C2CCN(S(=O)(=O)c3ccc(OC)c(OC)c3)CC2)cc1,i,106.0,i,i,i,i,.,.,.,.,.,.,
Cc1oc(-c2ccc(Cl)cc2)nc1CN1CCCC(C(=O)NCc2ccco2)C1 (configuration not stated),i,97.7,i,-6.7*,15.7*,i,114.5%*,i,20.0%*,51.0%*,47.0%*,92.5%*,
